Experimental data as given in ChEMBL document CHEMBL1122007, “A comparison of the inhibition of growth of methotrexate-resistant and -sensitive leukemia cells in culture by triazines. Evidence for a new mechanism of cell resistance to methotrexate” (1982).

Test system: L5178Y
Assay: Compound was tested in vitro for concentration required to decrease 50% growth rate of murine leukemia L5178Y/R cell culture
Type: functional, Mus musculus
In short: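 Seeded at 4.0-6.0 × 10^4 cells/mL in duplicate. Drug added 1:10, at least eight concentrations, for 48 h of continuous exposure under 5% CO2. Cells counted by Coulter counter. ID50 is the concentration that halves the growth rate (doubles the generation time), read from the dose-response curve.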

Compound	Log 1/C
Cc1cccc(N2C(N)=NC(N)=NC2(C)C)c1	4.97
CC(=O)c1cccc(N2C(N)=NC(N)=NC2(C)C)c1	4.56
CC1(C)N=C(N)N=C(N)N1c1cccc(CNc2cc(C(N)=O)cc(C(N)=O)c2)c1	3.79
CC(C)c1cccc(OCc2cccc(N3C(N)=NC(N)=NC3(C)C)c2)c1	5.87
CCCCCCc1cccc(N2C(N)=NC(N)=NC2(C)C)c1	6.39
CC1(C)N=C(N)N=C(N)N1c1cccc(OCCCCOc2cccc(C(F)(F)F)c2)c1	6.28
CC1(C)N=C(N)N=C(N)N1c1cccc(I)c1	5.91
CC1(C)N=C(N)N=C(N)N1c1cccc(C(O)c2ccccc2)c1 (configuration not stated)	4.17
CC(=O)Nc1cccc(OCc2cccc(N3C(N)=NC(N)=NC3(C)C)c2)c1	4.95
CCc1cccc(OCc2cccc(N3C(N)=NC(N)=NC3(C)C)c2)c1	5.74
CC1(C)N=C(N)N=C(N)N1c1cccc(COc2cccc(Cl)c2)c1	5.93
CCCCCCCCCCCCOc1cccc(N2C(N)=NC(N)=NC2(C)C)c1	6.24
CCCCCCCCCCCCCCOc1cccc(N2C(N)=NC(N)=NC2(C)C)c1	6.49
Cc1cccc(OCc2cccc(N3C(N)=NC(N)=NC3(C)C)c2)c1	5.59
CC1(C)N=C(N)N=C(N)N1c1cccc(OCCOc2cccc(C(F)(F)F)c2)c1	5.85
CCCCCCCCCCCCCOc1cccc(N2C(N)=NC(N)=NC2(C)C)c1	6.52
CC1(C)N=C(N)N=C(N)N1c1cccc(F)c1	5.24
CCCCCCCCCOc1cccc(N2C(N)=NC(N)=NC2(C)C)c1	6.57
CCCCCCCCCCCOc1cccc(N2C(N)=NC(N)=NC2(C)C)c1	6.38

Compound	Log 1/C
CC1(C)N=C(N)N=C(N)N1c1cccc(OCc2ccccc2)c1	5.19
CC1(C)N=C(N)N=C(N)N1c1cccc(COc2cccc(C#N)c2)c1	5.25
CC1(C)N=C(N)N=C(N)N1c1cccc(Br)c1	5.9
CC1(C)N=C(N)N=C(N)N1c1cccc([N+](=O)[O-])c1	5.03
CN(C)C(=O)c1cccc(COc2ccc(N3C(N)=NC(N)=NC3(C)C)cc2Cl)c1	5.4
CC1(C)N=C(N)N=C(N)N1c1cccc(COc2cccc(NC(=N)S)c2)c1	4.01
CC1(C)N=C(N)N=C(N)N1c1cccc(COc2cccc(NC(N)=O)c2)c1	4.74
CCCCOc1cccc(N2C(N)=NC(N)=NC2(C)C)c1	5.95
CC1(C)N=C(N)N=C(N)N1c1cccc(OCCOc2ccccc2)c1	5.02
CC1(C)N=C(N)N=C(N)N1c1cccc(COc2ccccc2)c1	5.67
CC(C)(C)c1cccc(OCc2cccc(N3C(N)=NC(N)=NC3(C)C)c2)c1	6.08
CC1(C)N=C(N)N=C(N)N1c1cccc(OCCCCOc2ccccc2)c1	5.3
CC(C)(C)c1cccc(N2C(N)=NC(N)=NC2(C)C)c1	6.03
COc1cccc(OCc2cccc(N3C(N)=NC(N)=NC3(C)C)c2)c1	5.36
CC1(C)N=C(N)N=C(N)N1c1cccc(CSc2ccccc2)c1	6.2
CC1(C)N=C(N)N=C(N)N1c1cccc(OCc2ccc(Cl)c(Cl)c2)c1	5.8
CC1(C)N=C(N)N=C(N)N1c1cccc(COc2cccc(CO)c2)c1	4.77
CN(Cc1cnc2nc(N)nc(N)c2n1)c1ccc(C(=O)N[C@@H](CCC(=O)O)C(=O)O)cc1 [METHOTREXATE]	2.9
